Experimental findings from ChEMBL document CHEMBL3124905, “Isothiocoumarin-3-carboxylic acid derivatives: synthesis, anticancer and antitrypanosomal activity evaluation” (Eur J Med Chem, 2014) are described below.

Common to all, as to format: functional
One experiment has as its system SR. The experiment in a line: Growth inhibition of human SR cells after 48 hrs by SRB assay. Conditions: for TGI: read-out: pTGI (converted). The procedure, abridged:
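NCI ~60-cell-line five-dose screen. Cells were preincubated 24-48 h, then given compound at 10-fold dilutions from 10^-4 to 10^-8 M with 48 h continuous exposure. SRB protein stain was read by absorbance at time zero, in untreated control and with drug. GI50 was derived from [(Ti-Tz)/(C-Tz)]x100=50, TGI from Ti=Tz, and LC50 from [(Ti-Tz)/Tz]x100=-50.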

Experiment [1] concerns Trypanosoma brucei brucei. The experiment in a line: Antitrypanosomal activity against bloodstream form of Trypanosoma brucei brucei strain 90-13 assessed as inhibition of parasite growth at 10 ug/ml after 72 hrs by resazurin reduction test. Conditions: strain 90-13, 72 h. The essentials: (§1)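 Trypanosoma brucei brucei 90-13 bloodstream forms, grown in HMI9 with 10% FCS at 37 °C under 5% CO2. Log-phase parasites were seeded at 10^5 cells/mL with or without inhibitor, with stocks prepared in DMSO. After 72 h, resazurin was added and fluorescence was read at 530/590 nm after a further 4 h. Percent growth inhibition was calculated versus drug-free parasites, with DMSO as control.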

For experiment [2], the system named is Trypanosoma brucei brucei. The experiment in a line: Antitrypanosomal activity against bloodstream form of Trypanosoma brucei brucei strain 90-13 assessed as inhibition of parasite growth at 1 ug/ml after 72 hrs by resazurin reduction test. The conditions noted are these: strain 90-13, 72 h. The procedure, abridged: as §1
The next experiment deals with MCF7. The experiment in a line: Anticancer activity against human MCF7 cells assessed as cell growth at 100 uM after 48 hrs by SRB assay. The conditions noted are these: MCF7, 48 h, read-out: Activity. The essentials:
(§2)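 NCI one-dose primary screen on a three-line panel (breast MCF7, lung NCI-H460, CNS SF-268). Cells were inoculated and preincubated 24–48 h, then exposed to a single concentration of 10−4 M for 48 h. The endpoint was sulforhodamine B protein staining, and results are expressed as percent growth relative to untreated control cells. Negative values denote cytotoxicity.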

The next experiment concerns NCI-H460. The experiment in a line: Anticancer activity against human NCI-H460 cells assessed as cell growth at 100 uM after 48 hrs by SRB assay. The conditions noted are these: NCI-H460, 48 h, read-out: Activity. The procedure, abridged:
as §2

For another experiment, the system named is SF-268. The experiment in a line: Anticancer activity against human SF268 cells assessed as cell growth at 100 uM after 48 hrs by SRB assay. Conditions: SF-268, 48 h, read-out: Activity. The procedure, abridged: as §2
A further experiment deals with Malme-3M. The experiment in a line: Growth inhibition of human MALME-3M cells after 48 hrs by SRB assay. The procedure, abridged:
(§3)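 NCI five-dose assay against the ~60-cell-line panel (nine cancer types). Tenfold dilutions from 10−4 to 10−8 M were used with continuous 48-h exposure and SRB absorbance readout. Percent growth was computed from time-zero, control and treated absorbances. GI50 is the concentration giving 50% lower net protein increase than controls. Values not reached are reported as beyond the tested range.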

Experiment [3] in a line: Growth inhibition of human HOP92 cells after 48 hrs by SRB assay. Conditions: HOP-92, 48 h; for TGI: read-out: pTGI (converted). The procedure, abridged: as §3
The next experiment has as its system CCRF-CEM. The experiment in a line: Growth inhibition of human CCRF-CEM cells after 48 hrs by SRB assay. The essentials:
as §3

Another experiment concerns KM12. The experiment in a line: Growth inhibition of human KM12 cells after 48 hrs by SRB assay. Conditions: KM12, 48 h. The essentials: as §3
A further experiment concerns MDA-MB-435. The experiment in a line: Growth inhibition of human MDA-MB-435 cells after 48 hrs by SRB assay. Conditions: MDA-MB-435, 48 h. The essentials: as §3

SMILES strings stand for the structures.

Consider `NS(=O)(=O)c1ccc(NC(=O)c2cc3ccccc3c(=O)s2)cc1`, for which, in the experiment with SR, halving of growth (GI50) required 31.6 µM and the TGI was > 100 µM.
Turning to `COc1ccc2cc(C(=O)Nc3cc(C)on3)sc(=O)c2c1OC`, in experiment [1], the inhibition at 10 µg/mL worked out at 3.93%. Further, the inhibition at 1 µg/mL in experiment [2] worked out at 12.2%. For the same compound, the figures for the growth at 100 µM in the experiment with MCF7, in the experiment with NCI-H460 and with SF-268 were 52%, 70% and 51%, respectively.
Consider `O=C(O)c1cc2ccccc2c(=O)s1`, for which, in [1], the inhibition at 10 µg/mL was 0.05%. In addition, the inhibition at 1 µg/mL in experiment [2] came out at 16.8%.
`COc1ccc2cc(C(=O)N3CCCCCC3)sc(=O)c2c1OC`: the values for the GI50 (in the experiment with Malme-3M; in experiment [3]) were 34.7 µM and 2.75 µM, respectively. In addition, the values for the TGI (in the experiment on Malme-3M (read-out: pTGI (converted)); in experiment [3]) were > 100 µM and 8.13 µM, respectively.
On to `COc1ccc2cc(C(=O)Nc3cccc4ccccc34)sc(=O)c2c1OC`, for which the inhibition at 10 µg/mL in experiment [1] is 41.2%. In addition, the inhibition at 1 µg/mL in experiment [2] stood at 20.8%. Besides, in experiment [3], halving of growth (GI50) required 20.4 µM and the TGI is 69.2 µM.
In the case of `CCOC(=O)c1ccc(NC(=O)c2cc3ccc(OC)c(OC)c3c(=O)s2)cc1`, the inhibition at 10 µg/mL in experiment [1] worked out at 20.9%. In addition, in [2], the inhibition at 1 µg/mL is -0.53%. For the same compound, the growth at 100 µM in the experiment on MCF7 turned out to be 105%; with NCI-H460, 103%; in the experiment with SF-268, 117%.
With `COc1ccc2cc(C(=O)Nc3ccc(O)cc3)sc(=O)c2c1OC`, the GI50 with CCRF-CEM was 5.62 µM; with KM12, 26.3 µM; in experiment [3], 17.8 µM; in the experiment with SR, 3.47 µM; with MDA-MB-435, 18.6 µM. In addition, the TGI in the experiment with CCRF-CEM (read-out: pTGI (converted)) was > 100 µM; in the experiment with KM12 (read-out: pTGI), > 100 µM; in experiment [3], 95.5 µM; in the experiment on SR, 42.7 µM; in the experiment on MDA-MB-435 (read-out: pTGI (converted)), 77.6 µM.
As to `O=C(c1cc2ccccc2c(=O)s1)N1CCOCC1`, the inhibition at 10 µg/mL in experiment [1] was 8.15%. In addition, the inhibition at 1 µg/mL in experiment [2] was 8.13%. Moreover, the growth at 100 µM in the experiment on MCF7 turned out to be 114%; in the experiment on NCI-H460, 109%; in the experiment with SF-268, 111%.
As to `O=C(O)CNC(=O)c1cc2ccccc2c(=O)s1`, the inhibition at 10 µg/mL in experiment [1] is 0.18%. Moreover, the inhibition at 1 µg/mL in [2] is 10.8%.
Regarding `COC(=O)c1cc2ccc(OC)c(OC)c2c(=O)s1`, the figures for the growth at 100 µM in the experiment with MCF7, with NCI-H460 and with SF-268 were 108%, 82% and 113%, respectively.
Regarding `COc1ccc2cc(C(=O)NCC(=O)O)sc(=O)c2c1OC`, the growth at 100 µM in the experiment on MCF7 came to 109%; in the experiment on NCI-H460, 109%; in the experiment with SF-268 it was 112%.
Regarding `CCOC(=O)c1cc2ccccc2c(=O)s1`, in [1], the inhibition at 10 µg/mL is -3.91%. Moreover, in experiment [2], the inhibition at 1 µg/mL came out at 35.8%.
Turning to `COc1ccc2cc(C(=O)Nc3ccc(Cl)cc3)sc(=O)c2c1OC`, the inhibition at 10 µg/mL in [1] is 5.99%. Also, the inhibition at 1 µg/mL in [2] came out at 5.77%. The values for the growth at 100 µM with MCF7, with NCI-H460 and in the experiment on SF-268 were 80%, 93% and 91%, respectively.
Consider `O=C(Nc1nccs1)c1cc2ccccc2c(=O)s1`, for which the growth at 100 µM in the experiment on MCF7 amounted to 91%; in the experiment on NCI-H460 it was 93%; in the experiment with SF-268, 90%.
Turning to `COc1ccc2cc(C(=O)Nc3ccccc3C(F)(F)F)sc(=O)c2c1OC`, the inhibition at 10 µg/mL in experiment [1] is 2.91%. Further, the inhibition at 1 µg/mL in experiment [2] turned out to be 6.86%. Also, the growth at 100 µM with MCF7 turned out to be 99%; with NCI-H460 it was 90%; in the experiment with SF-268, 107%.
Turning to `O=C(Nc1cccc(C(F)(F)F)c1)c1cc2ccccc2c(=O)s1`, the inhibition at 10 µg/mL in experiment [1] was -7.12%. For the same compound, the inhibition at 1 µg/mL in [2] was determined as 5.78%.
In the case of `O=C(Nc1ccccc1)c1cc2ccccc2c(=O)s1`, the growth at 100 µM with MCF7 turned out to be 78%; with NCI-H460, 75%; in the experiment on SF-268, 83%.
In the same order, the values of `Cc1c(NC(=O)c2cc3ccccc3c(=O)s2)c(=O)n(-c2ccccc2)n1C` are 107%, 52% and 106%.
